Data set [1] has as its system Mus musculus. The data set can be described thus: Anticonvulsant activity in albino mouse assessed as protection against subcutaneous metrazole-induced seizures up to 300 mg/kg, ip after 0.5 hrs. The data set is classed as functional, organism-based. Also noted: dose 300 mg/kg. A digest of the protocol: (§1)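 Male albino Carworth Farms No. 1 mice dosed ip under NIH Anticonvulsant Screening Program; subcutaneous Metrazol seizure challenge at 0.5 and 4 h after doses up to 300 mg/kg.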

The nature of data set [2]: Behavioral toxicity in po dosed Sprague-Dawley albino rat. The data set is classed as organism-based. The settings on record: Sprague-Dawley, in vivo.
The test system of data set [3] is Mus musculus. The data set can be described thus: Anticonvulsant activity in albino mouse assessed as protection against subcutaneous metrazole-induced seizures up to 300 mg/kg, ip after 4 hrs. The data set is classed as functional, organism-based. Also noted: dose 300 mg/kg. Summed up: as §1
Data set [4] relates to Mus musculus. Kind of data set: Antiinflammatory activity in albino mouse assessed as reduction in formalin-induced late inflammation at 16 mg/kg, ip. The data set is classed as functional, organism-based. More on the design: dose 16 mg/kg.
Data set [5] is described as follows: (§2) Toxicity in ip dosed albino mouse after 0.5 hrs by rotarod test. The data set is classed as organism-based. The settings on record: albino, in vivo. In general terms: In the rotarod test animals must keep their balance on a rotating rod.
Data set [6] concerns Mus musculus. Kind of data set: Anticonvulsant activity in ip dosed albino mouse assessed as inhibition of maximal electroshock-induced seizures after 0.5 hrs. The data set is classed as functional. A general note: In the maximal electroshock model the usual endpoint is tonic extension of the hind limbs.
The test system of data set [7] is Mus musculus. The data set can be described thus: Anticonvulsant activity in ip dosed albino mouse assessed as protection against subcutaneous metrazole-induced seizures. The data set is classed as functional. Summed up:
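Subcutaneous Metrazol seizure model in male albino Carworth Farms No. 1 mice, ip dosing. Doses up to 300 mg/kg tested at two time points (0.5 and 4 h).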

Data set [8] has as its system Mus musculus. The data set can be described thus: Anticonvulsant activity in ip dosed albino mouse assessed as inhibition of maximal electroshock-induced seizures after 4 hrs. The data set is classed as functional. A digest of the protocol:
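Male albino Carworth Farms No. 1 mice given compound ip; maximal electroshock applied and protection scored as blockade of hind limb extension; identification screening, then ED50 (mg/kg) from quantitative testing for active compounds.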

Data set [9] concerns Rattus norvegicus. Kind of data set: Anticonvulsant activity in po dosed Sprague-Dawley albino rat assessed as inhibition of maximal electroshock-induced seizures. The data set is classed as functional. A digest of the protocol: (§3)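 Male albino Sprague-Dawley rats dosed orally; maximal electroshock seizures, protection scored as blockade of hind limb extension, tested at set times after dosing; ED50 in mg/kg from quantitative evaluation for active compounds.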

Data set [10] concerns Rattus norvegicus. The data set can be described thus: Anticonvulsant activity in po dosed Sprague-Dawley albino rat assessed as inhibition of maximal electroshock-induced seizures after 1 hr. The data set is classed as functional. A digest of the protocol:
as §3

The test system of data set [11] is Rattus norvegicus. The data set can be described thus: (§4) Behavioral toxicity in po dosed Sprague-Dawley albino rat after 1 hr. The data set is classed as organism-based. Conditions: in vivo, 1 h. Summed up: (§5)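 Oral dosing in male albino Sprague-Dawley rats with behavioral toxicity observation at set times after dosing, doses up to 500 mg/kg.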
Data set [12] can be described thus: Toxicity in ip dosed albino mouse after 4 hrs by rotarod test. The data set is classed as organism-based. Conditions: in vivo. Summed up: (§6)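 Male albino Carworth Farms No. 1 mice dosed ip; neurological impairment by rotorod test at set times; TD50 (mg/kg) determined for compounds active in MES.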
The test system of data set [13] is Mus musculus. Kind of data set: Anticonvulsant activity in ip dosed albino mouse assessed as inhibition of maximal electroshock-induced seizures after 2 hrs. The data set is classed as functional.
For data set [14], the species on record is Rattus norvegicus. Kind of data set: Protective index, ratio of TD50 for Sprague-Dawley albino rat to anticonvulsant ED50 for Sprague-Dawley albino rat. The data set is classed as functional. A digest of the protocol: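 Rat, oral: behavioral-toxicity TD50 divided by MES ED50, both in mg/kg.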
In data set [15] the test system is Rattus norvegicus. Kind of data set: Anticonvulsant activity in po dosed Sprague-Dawley albino rat assessed as inhibition of maximal electroshock-induced seizures after 0.25 to 2 hrs. The data set is classed as functional. A digest of the protocol:
as §3

Data set [16] deals with Mus musculus. The data set can be described thus: Anticonvulsant activity in ip dosed albino mouse assessed as protection against 6 Hz electric shock-induced seizures after 0.5 hrs. The data set is classed as functional. Summed up: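 Psychomotor 6 Hz (32 mA) seizure model in male albino Carworth Farms No. 1 mice given compound ip; ED50 in mg/kg.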
Data set [17] in a line: Behavioral toxicity in po dosed Sprague-Dawley albino rat after 0.25 to 4 hrs. Conditions: in vivo. The data set is classed as organism-based. Summed up:
as §5

Data set [18] is filed under the species Mus musculus. The data set can be described thus: Protective index, ratio of TD50 for albino mouse to anticonvulsant ED50 for albino mouse. The data set is classed as functional.
Data set [19] concerns Mus musculus. Kind of data set: Anticonvulsant activity in ip dosed albino mouse assessed as inhibition of maximal electroshock-induced seizures after […]. The data set is classed as functional.
A short description of data set [20]: (§7) Behavioral toxicity in po dosed Sprague-Dawley albino rat after 4 hrs. The data set is classed as organism-based. Conditions: Sprague-Dawley, in vivo. Summed up: as §5
Data set [21] has as its system Mus musculus. Kind of data set: Anticonvulsant activity in ip dosed albino mouse assessed as inhibition of maximal electroshock-induced seizures. The data set is classed as functional. The settings on record: read-out: ED50. Summed up: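 Male albino Carworth Farms No. 1 mice dosed intraperitoneally; screened via the NIH Anticonvulsant Screening Program. Protection scored as blocking of hind limb extension after maximal electroshock. Median effective dose (ED50, mg/kg) obtained in quantitative evaluations of active compounds. Rotorod test gave TD50 for neurological impairment, and PI = TD50/ED50.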

Data set [22] can be described thus: Toxicity in ip dosed albino mouse by rotarod test. The data set is classed as organism-based. Conditions: in vivo. A digest of the protocol: as §6
Data set [23] deals with Mus musculus. Described as §2. Conditions: in vivo, 0.5 h. The data set is classed as organism-based.
Data set [24] concerns Rattus norvegicus. The description is as §7. The data set is classed as organism-based. Conditions: in vivo, 4 h. A digest of the protocol:
as §5

Data set [25] relates to Rattus norvegicus. Kind of data set: Anticonvulsant activity in po dosed Sprague-Dawley albino rat assessed as inhibition of maximal electroshock-induced seizures after 4 hrs. The data set is classed as functional. Summed up: as §3
The nature of data set [26]: as §4. The data set is classed as organism-based. The settings on record: Sprague-Dawley, in vivo. A digest of the protocol: as §5

Activity calls are given as the source filed them. The calls are words filed in the database; no cut-off is given here.

As a reminder, the TD50 is the dose at which the toxic effect under study appears in half of the subjects. A low value points to harm at a small dose. As to `COC[C@@H](NC(C)=O)C(=O)NCc1ccccc1` [LACOSAMIDE], the result with Mus musculus [1] and with Mus musculus [3] was inactive. In data set [2], this compound gave a TD50 greater than 500 mg/kg. In the data set with Mus musculus [4], the outcome was Active.
One may read the ED50 as the dose that gives a 50% effect, or the effect in half of the subjects. `COCC(NCc1ccc(OCc2cccc(F)c2)cc1)C(N)=O` (racemic) returned a TD50 at 0.5 h in data set [5] of 100 mg/kg. The values for the ED50 with Mus musculus [6] and in the data set on Mus musculus [7] were 30 mg/kg and greater than 300 mg/kg, respectively.
Turning to `CC(=O)NCC(=O)NCc1ccc(OCc2cccc(F)c2)cc1`, the result with Mus musculus [1] and with Mus musculus [3] was inactive. Further, the ED50 in the data set with Mus musculus [8] was found to be 100 mg/kg; in the data set with Rattus norvegicus [9], 18 mg/kg; in the data set with Rattus norvegicus [10], 31 mg/kg; in the data set on Mus musculus [13] it was 30 mg/kg. For the same compound, the TD50 in the data set with Rattus norvegicus [11] is greater than 500 mg/kg. In data set [12], this compound had a TD50 at 4 h greater than 300 mg/kg. The “Ratio TD50/ED50” value in the data set filed under Rattus norvegicus [14] is listed as greater than 16.
For `COC[C@@H](NC(C)=O)C(=O)NCc1ccc(Oc2cccc(F)c2)cc1`, the ED50 is less than 10 mg/kg with Rattus norvegicus [15], 10 mg/kg in the data set on Mus musculus [16] and 5.5 mg/kg with Mus musculus [19]. In data set [17], the TD50 was greater than 10 mg/kg. For the same compound, in the data set filed under Mus musculus [18], the “Ratio TD50/ED50” value was determined as 4.2.
Regarding `COC[C@@H](NC(C)=O)C(=O)NCc1ccc(NCc2cccc(F)c2)cc1`, the TD50 at 0.5 h in [5] was determined as 30 mg/kg. Moreover, the ED50 in the data set on Mus musculus [6] was determined as 10 mg/kg.
Consider `CCCC(CCC)C(=O)[O-].[Na+]` [VALPROATE SODIUM], for which the outcome with Mus musculus [1] and with Mus musculus [3] was inactive. The ED50 in the data set with Mus musculus [19] was 270 mg/kg.
Regarding `COC[C@@H](NC(C)=O)C(=O)NCc1ccc(CCc2cccc(F)c2)cc1`, the TD50 at 0.5 h in [5] came to 30 mg/kg. Moreover, the ED50 with Rattus norvegicus [10] is less than 30 mg/kg; in the data set on Mus musculus [6], 10 mg/kg. Further, in the data set on Rattus norvegicus [11], the TD50 is greater than 30 mg/kg.
As for `CC(=O)NC(C(=O)NCc1ccc(OCc2cccc(F)c2)cc1)c1ccccn1` (racemic), the result in the data set on Mus musculus [1] and with Mus musculus [3] was inactive. The compound also had a TD50 at 4 h in data set [20] greater than 30 mg/kg. Besides, the ED50 with Mus musculus [6] is 28 mg/kg.
For the compound `C[C@@H](NCc1ccc(OCc2cccc(F)c2)cc1)C(N)=O`, the result with Mus musculus [1] and in the data set on Mus musculus [3] was inactive. For the same compound, the “Ratio TD50/ED50” value in the data set listed under Mus musculus [18] was 88. For the same compound, the ED50 with Mus musculus [21] was 7.2 mg/kg. In [22], this compound displayed a TD50 of 580 mg/kg.
In the case of `COC[C@@H](NC(C)=O)C(=O)NCc1ccc(OCc2ccccc2F)cc1`, in the data set on Mus musculus [19], the ED50 worked out at 6.7 mg/kg.
`CC(=O)N[C@H](C)C(=O)NCc1ccc(OCc2cccc(F)c2)cc1`: the result in the data set with Mus musculus [1] and in the data set on Mus musculus [3] was inactive. Moreover, the TD50 in the data set with Mus musculus [23] is greater than 300 mg/kg; in the data set on Rattus norvegicus [24] it was greater than 500 mg/kg. In addition, the ED50 in the data set on Mus musculus [8] was less than 100 mg/kg; in the data set on Rattus norvegicus [9], 21 mg/kg; in the data set on Rattus norvegicus [25], 31 mg/kg; in the data set with Mus musculus [6] it was greater than 30 mg/kg. The “Ratio TD50/ED50” value in the data set filed under Rattus norvegicus [14] is greater than 16.
Turning to `CCC1(c2ccccc2)C(=O)NC(=O)NC1=O`, the outcome with Mus musculus [1] and in the data set on Mus musculus [3] was inactive.
Consider `COC[C@@H](NC(C)=O)C(=O)NCc1ccc(OCc2ccccc2)cc1`, for which, in [26], the TD50 at 1 h was greater than 250 mg/kg. The entries for the “Ratio TD50/ED50” value in the data set listed under Mus musculus [18] and in the data set listed under Rattus norvegicus [14] were 3.8 and greater than 45, respectively. For the same compound, the ED50 in the data set with Mus musculus [19] turned out to be 5.8 mg/kg.
With `CC(=O)N[C@@H](C(=O)NCc1ccc(OCc2cccc(F)c2)cc1)C(C)(C)C`, the outcome in the data set with Mus musculus [1] and with Mus musculus [3] was inactive. In addition, the TD50 in the data set on Mus musculus [23] is greater than 300 mg/kg. Also, the ED50 in the data set with Mus musculus [8] is greater than 300 mg/kg. The same compound displayed a TD50 at 4 h in data set [12] of 300 mg/kg.

Values taken from ChEMBL document CHEMBL1157779, “Merging the structural motifs of functionalized amino acids and alpha-aminoamides: compounds with significant anticonvulsant activities” (J Med Chem, 2010).
